Experiment: Lipophilicity, log D of the compound at pH 7 by shake flask method
Type: physicochemical
Conditions: buffer
Procedure, shortened: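 High-throughput shake-flask log D determination at pH 7.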

| SMILES | logD |
| --- | --- |
| Cc1ncnc(C)c1C(=O)N1C[C@H]2CN(CC[C@H](NC(=O)C3CCCC3)c3ccccc3)C[C@H]2C1 | 1.37 |
| Cc1cc(C#N)nc(C)c1C(=O)N1C[C@H]2CN(CC[C@H](NC(=O)C3CCCC3)c3ccccc3)C[C@H]2C1 | 1.89 |
| Cc1ccnc(C)c1C(=O)N1C[C@H]2CN(CC[C@H](NC(=O)C3CCCC3)c3ccccc3)C[C@H]2C1 | 1.9 |
| Cc1nn(-c2ccccc2)c(C)c1C(=O)N1C[C@H]2CN(CC[C@H](NC(=O)C3CCCC3)c3ccccc3)C[C@H]2C1 | 2.92 |

From ChEMBL document CHEMBL1208790, “Exploration of a new series of CCR5 antagonists: multi-dimensional optimization of a sub-series containing N-substituted pyrazoles” (Bioorg Med Chem Lett, 2010)
